# Source: ChEMBL document CHEMBL4138186, “Synthesis and bio-evaluation of indole-chalcone based benzopyrans as promising antiligase and antiproliferative agents” (Eur J Med Chem, 2018)
# Activity calls are given as the source filed them. No cut-off for these calls is given here.
# Tests used:
# HepG2 = assay: Antiproliferative activity against human HepG2 cells at 10 uM after 48 hrs by MTT assay; type: functional, cell-based
# How it was run: (§1)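 Cells seeded and allowed to adhere overnight, then given compound from 10 mM DMSO stock; DMSO alone as vehicle control. Grown 48 h, MTT (5 mg/ml) added for 3 h, formazan dissolved in DMSO, absorbance read at 590 nm. % inhibition = (A control − A treated)/A control × 100; three independent biological replicates. Single-point screen at 10 μM; IC50 from three independent experiments.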
# [1] = target: DNA ligase 1 (Homo sapiens) (UniProt P18858); assay: Inhibition of human Lig1 at 10 uM using double strand nicked DNA as substrate after 30 mins in presence of ATP by acrylamide-based fluorescence-assay
# How it was run: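 Cy3-labelled nicked duplex (52-mer annealed to 25- and 27-mers; 1 pmol) with purified hLigI (0.2 pmol) in 50 mM Tris-Cl pH 7.5, 10 mM MgCl2, 0.25 mg/mL BSA, 100 mM NaCl, 500 µM ATP. Compound at 10 μM; 30 min at 37 °C. Stopped with formamide/EDTA; ligated and unligated strands separated on 7 M urea/12% denaturing gel. Triplicate.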
# MDA-MB-231 = assay: Antiproliferative activity against human MDA-MB-231 cells at 10 uM after 48 hrs by MTT assay; type: functional, cell-based; how it was run: as §1
# DLD-1 = assay: Antiproliferative activity against human DLD1 cells at 10 uM after 48 hrs by MTT assay; type: functional, cell-based; how it was run: as §1
# 4T1 (Mus musculus) = assay: Antiproliferative activity against mouse 4T1 cells at 10 uM after 48 hrs by MTT assay
# HeLa = assay: Antiproliferative activity against human HeLa cells at 10 uM after 48 hrs by MTT assay; type: functional, cell-based; how it was run: as §1
# Sequence of DNA ligase 1 (Homo sapiens) (P18858 whole entry): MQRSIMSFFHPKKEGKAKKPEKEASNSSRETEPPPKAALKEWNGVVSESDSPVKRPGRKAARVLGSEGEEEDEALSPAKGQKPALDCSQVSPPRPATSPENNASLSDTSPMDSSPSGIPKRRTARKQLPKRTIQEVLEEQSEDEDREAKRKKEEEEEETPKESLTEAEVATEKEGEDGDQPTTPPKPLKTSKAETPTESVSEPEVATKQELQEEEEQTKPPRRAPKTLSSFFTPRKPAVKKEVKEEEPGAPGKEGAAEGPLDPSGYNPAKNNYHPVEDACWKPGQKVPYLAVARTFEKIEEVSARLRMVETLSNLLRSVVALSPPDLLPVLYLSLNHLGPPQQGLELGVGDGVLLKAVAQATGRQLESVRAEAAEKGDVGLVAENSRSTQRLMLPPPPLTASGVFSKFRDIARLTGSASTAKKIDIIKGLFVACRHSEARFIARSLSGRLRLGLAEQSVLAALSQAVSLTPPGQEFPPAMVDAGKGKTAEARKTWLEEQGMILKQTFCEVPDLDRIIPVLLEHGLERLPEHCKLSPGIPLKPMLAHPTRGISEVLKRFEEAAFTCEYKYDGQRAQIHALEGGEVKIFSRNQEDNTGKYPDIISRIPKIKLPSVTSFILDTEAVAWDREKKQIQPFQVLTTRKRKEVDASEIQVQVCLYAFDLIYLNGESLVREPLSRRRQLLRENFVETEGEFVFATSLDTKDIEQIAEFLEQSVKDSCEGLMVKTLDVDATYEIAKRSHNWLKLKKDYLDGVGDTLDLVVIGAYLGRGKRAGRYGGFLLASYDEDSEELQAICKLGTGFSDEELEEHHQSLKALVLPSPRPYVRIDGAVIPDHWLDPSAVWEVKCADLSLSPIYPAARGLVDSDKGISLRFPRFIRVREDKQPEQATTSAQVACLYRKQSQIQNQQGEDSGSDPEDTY
Compound,inhibition [1],also measured
COc1ccc2[nH]c(C)c(C3C(C#N)=C(N)Oc4c(C(C)C)cc(/C=C/C(=O)c5cccs5)cc43)c2c1 (configuration not stated),< 20%,Activity (HepG2): Active; Activity (MDA-MB-231): Active; Activity (DLD-1): Active; Activity (4T1 (Mus musculus)): Active; Activity (HeLa): Active
Cc1ccc(C(=O)/C=C/c2cc3c(c(C(C)(C)C)c2)OC(N)=C(C#N)C3c2c(C)[nH]c3ccc(Cl)cc23)cc1 (configuration not stated),> 50%,–
COc1ccc(C(=O)/C=C/c2cc3c(c(C(C)(C)C)c2)OC(N)=C(C#N)C3c2c(C)[nH]c3ccc(Cl)cc23)cc1 (configuration not stated),> 50%,–
CCC(C)c1cc(/C=C/C(=O)c2cc(OC)c(OC)c(OC)c2)cc2c1OC(N)=C(C#N)C2c1c(C)[nH]c2ccccc12 (configuration not stated),< 20%,–
Cc1ccc(C(=O)/C=C/c2cc3c(c(C(C)(C)C)c2)OC(N)=C(C#N)C3c2c(C)[nH]c3ccccc23)cc1 (configuration not stated),< 20%,–
COc1ccc(C(=O)/C=C/c2cc3c(c(C(C)(C)C)c2)OC(N)=C(C#N)C3c2c(C)[nH]c3ccccc23)cc1 (configuration not stated),< 20%,–
COc1cc(C(=O)/C=C/c2cc3c(c(C(C)(C)C)c2)OC(N)=C(C#N)C3c2c(C)[nH]c3ccccc23)cc(OC)c1OC (configuration not stated),< 20%,–
